In brackets after ≈: the same amount, converted by molar mass.
Key:
[1] = molecular target: Phosphatidylinositol 4,5-bisphosphate 3-kinase catalytic subunit beta isoform (Homo sapiens, UniProt P42338); test: Inhibition of human recombinant His6-tagged PI3K p110beta expressed in baculovirus using DiC8-PI(4,5)P2 as substrate after 20 mins by AlphaScreen assay
Summary of the method: (§1)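 Values are the mean of at least two experiments. Experimental error was within 20% of the value.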

[2] = molecular target: Phosphatidylinositol 4,5-bisphosphate 3-kinase catalytic subunit alpha isoform (Homo sapiens, UniProt P42336); test: Inhibition of human recombinant His6-tagged PI3K p110alpha expressed in baculovirus using DiC8-PI(4,5)P2 as substrate after 20 mins by AlphaScreen assay; summary of the method: as §1
[3] = Lipophilicity, log D of the compound by HPLC analysis at pH 7.4; assay type: physicochemical; conditions: buffer
Summary of the method: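 LogD was determined experimentally at pH 7.4 by an HPLC method.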

[4] = Solubility of the compound in DMSO/HBSS at pH 7.4; assay type: physicochemical
Summary of the method: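 Solubility was measured from DMSO into HBSS at pH 7.4.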

[5] = Half life in human liver microsomes after 30 mins; assay type: ADME, Microsome
Summary of the method: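 Half-life was measured after a 30 min incubation with human liver microsomes at 0.5 mg/mL.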

Liver microsomes = test: Drug metabolism in human liver microsomes assessed as reactive glutathione adduct formation ratio after 30 mins relative to clozapine; assay type: ADME, Microsome; conditions: 0.5 h
Summary of the method: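 Human liver microsomes at 1 mg/mL were incubated for 30 min in the presence of glutathione. The read-out was the ratio of reactive metabolite formation.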

[6] = molecular target: T1, Phosphatidylinositol 4,5-bisphosphate 3-kinase catalytic subunit delta isoform (Homo sapiens, UniProt O00329); test: Inhibition of PI3K p110delta
T1 sequence (O00329 whole entry): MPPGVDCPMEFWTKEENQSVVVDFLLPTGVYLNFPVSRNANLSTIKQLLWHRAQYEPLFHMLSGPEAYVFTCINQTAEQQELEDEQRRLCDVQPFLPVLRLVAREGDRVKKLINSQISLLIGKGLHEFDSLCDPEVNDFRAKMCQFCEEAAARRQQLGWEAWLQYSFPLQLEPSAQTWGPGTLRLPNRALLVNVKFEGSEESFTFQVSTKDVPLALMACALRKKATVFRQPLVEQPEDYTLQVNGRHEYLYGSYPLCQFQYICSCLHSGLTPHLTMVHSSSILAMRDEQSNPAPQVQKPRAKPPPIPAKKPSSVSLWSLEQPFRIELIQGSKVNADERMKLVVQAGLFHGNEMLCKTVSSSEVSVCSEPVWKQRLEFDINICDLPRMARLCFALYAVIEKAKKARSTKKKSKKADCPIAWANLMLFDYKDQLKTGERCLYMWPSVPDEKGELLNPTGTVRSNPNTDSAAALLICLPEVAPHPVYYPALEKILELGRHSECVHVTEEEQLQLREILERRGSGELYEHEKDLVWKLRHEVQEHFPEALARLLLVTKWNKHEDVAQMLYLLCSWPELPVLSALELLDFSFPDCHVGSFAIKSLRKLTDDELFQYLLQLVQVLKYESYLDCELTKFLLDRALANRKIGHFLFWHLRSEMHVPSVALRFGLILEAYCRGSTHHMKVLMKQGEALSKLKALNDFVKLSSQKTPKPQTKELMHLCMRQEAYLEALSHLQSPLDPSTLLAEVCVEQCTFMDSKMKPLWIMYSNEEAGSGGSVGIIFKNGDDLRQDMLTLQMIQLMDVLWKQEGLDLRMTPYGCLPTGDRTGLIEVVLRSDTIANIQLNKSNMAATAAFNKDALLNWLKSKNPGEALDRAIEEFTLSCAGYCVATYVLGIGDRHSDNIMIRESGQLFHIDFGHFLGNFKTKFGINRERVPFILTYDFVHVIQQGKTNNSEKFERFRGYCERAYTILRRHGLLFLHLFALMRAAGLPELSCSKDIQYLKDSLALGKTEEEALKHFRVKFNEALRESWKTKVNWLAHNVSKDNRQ

[7] = molecular target: Phosphatidylinositol 4,5-bisphosphate 3-kinase catalytic subunit gamma isoform (Homo sapiens, UniProt P48736); test: Inhibition of PI3K p110gamma
Phosphatidylinositol 4,5-bisphosphate 3-kinase catalytic subunit gamma isoform, sequence (P48736 whole entry, canonical isoform): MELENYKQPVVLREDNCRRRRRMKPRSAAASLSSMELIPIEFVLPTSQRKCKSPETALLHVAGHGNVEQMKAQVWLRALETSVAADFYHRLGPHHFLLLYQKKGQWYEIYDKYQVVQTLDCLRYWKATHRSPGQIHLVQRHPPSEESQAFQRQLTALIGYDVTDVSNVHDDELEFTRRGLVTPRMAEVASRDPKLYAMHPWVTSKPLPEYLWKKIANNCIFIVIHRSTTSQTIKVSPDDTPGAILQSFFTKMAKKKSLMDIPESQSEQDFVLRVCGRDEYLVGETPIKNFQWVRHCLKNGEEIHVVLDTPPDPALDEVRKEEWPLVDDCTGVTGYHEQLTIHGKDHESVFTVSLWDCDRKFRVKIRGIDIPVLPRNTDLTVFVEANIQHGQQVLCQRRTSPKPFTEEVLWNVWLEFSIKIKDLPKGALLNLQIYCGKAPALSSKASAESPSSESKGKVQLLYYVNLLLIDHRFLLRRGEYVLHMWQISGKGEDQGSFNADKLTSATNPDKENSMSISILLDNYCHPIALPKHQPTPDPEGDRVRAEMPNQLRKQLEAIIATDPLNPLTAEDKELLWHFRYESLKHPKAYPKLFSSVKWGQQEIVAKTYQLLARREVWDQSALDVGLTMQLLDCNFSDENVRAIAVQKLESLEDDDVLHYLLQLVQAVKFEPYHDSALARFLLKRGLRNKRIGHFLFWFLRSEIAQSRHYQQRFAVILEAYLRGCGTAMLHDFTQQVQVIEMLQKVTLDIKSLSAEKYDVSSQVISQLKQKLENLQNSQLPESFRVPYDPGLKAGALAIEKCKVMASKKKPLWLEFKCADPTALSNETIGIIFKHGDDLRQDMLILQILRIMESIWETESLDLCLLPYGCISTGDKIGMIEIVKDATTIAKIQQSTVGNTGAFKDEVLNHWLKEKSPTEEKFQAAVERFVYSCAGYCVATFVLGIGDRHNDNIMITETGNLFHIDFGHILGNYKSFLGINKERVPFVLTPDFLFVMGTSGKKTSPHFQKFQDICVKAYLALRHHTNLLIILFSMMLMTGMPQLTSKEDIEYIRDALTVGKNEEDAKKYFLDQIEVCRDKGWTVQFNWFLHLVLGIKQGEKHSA

Phosphatidylinositol 4,5-bisphosphate 3-kinase catalytic subunit beta isoform, sequence (P42338 whole entry, canonical isoform): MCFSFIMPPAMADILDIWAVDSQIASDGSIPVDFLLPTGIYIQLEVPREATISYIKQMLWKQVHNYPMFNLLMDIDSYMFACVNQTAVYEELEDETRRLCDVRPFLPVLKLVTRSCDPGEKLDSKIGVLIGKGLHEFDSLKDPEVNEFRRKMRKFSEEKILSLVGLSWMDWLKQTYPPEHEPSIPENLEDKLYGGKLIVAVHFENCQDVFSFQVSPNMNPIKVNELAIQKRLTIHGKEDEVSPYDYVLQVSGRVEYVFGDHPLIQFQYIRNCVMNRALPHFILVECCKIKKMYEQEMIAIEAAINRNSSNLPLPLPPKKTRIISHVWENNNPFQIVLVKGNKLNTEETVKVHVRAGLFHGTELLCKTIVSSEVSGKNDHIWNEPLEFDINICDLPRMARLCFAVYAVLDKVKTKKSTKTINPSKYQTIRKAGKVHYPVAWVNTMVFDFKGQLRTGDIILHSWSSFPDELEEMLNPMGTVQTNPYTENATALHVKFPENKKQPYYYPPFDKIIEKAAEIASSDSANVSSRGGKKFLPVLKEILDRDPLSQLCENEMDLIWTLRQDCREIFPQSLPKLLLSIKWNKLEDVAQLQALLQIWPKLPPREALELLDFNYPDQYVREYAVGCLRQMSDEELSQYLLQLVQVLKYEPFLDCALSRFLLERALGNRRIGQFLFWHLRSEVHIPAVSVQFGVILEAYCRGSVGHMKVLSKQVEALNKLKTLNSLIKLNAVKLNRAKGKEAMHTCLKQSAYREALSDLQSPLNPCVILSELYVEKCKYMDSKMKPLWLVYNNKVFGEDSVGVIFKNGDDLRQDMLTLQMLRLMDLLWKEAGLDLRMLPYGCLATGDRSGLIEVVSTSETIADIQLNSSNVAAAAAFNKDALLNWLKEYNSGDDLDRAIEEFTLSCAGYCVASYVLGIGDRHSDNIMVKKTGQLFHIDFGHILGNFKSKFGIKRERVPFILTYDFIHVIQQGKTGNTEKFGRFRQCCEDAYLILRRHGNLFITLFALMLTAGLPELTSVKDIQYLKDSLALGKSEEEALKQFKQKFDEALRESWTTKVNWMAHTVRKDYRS
Phosphatidylinositol 4,5-bisphosphate 3-kinase catalytic subunit alpha isoform, sequence (P42336 whole entry, canonical isoform): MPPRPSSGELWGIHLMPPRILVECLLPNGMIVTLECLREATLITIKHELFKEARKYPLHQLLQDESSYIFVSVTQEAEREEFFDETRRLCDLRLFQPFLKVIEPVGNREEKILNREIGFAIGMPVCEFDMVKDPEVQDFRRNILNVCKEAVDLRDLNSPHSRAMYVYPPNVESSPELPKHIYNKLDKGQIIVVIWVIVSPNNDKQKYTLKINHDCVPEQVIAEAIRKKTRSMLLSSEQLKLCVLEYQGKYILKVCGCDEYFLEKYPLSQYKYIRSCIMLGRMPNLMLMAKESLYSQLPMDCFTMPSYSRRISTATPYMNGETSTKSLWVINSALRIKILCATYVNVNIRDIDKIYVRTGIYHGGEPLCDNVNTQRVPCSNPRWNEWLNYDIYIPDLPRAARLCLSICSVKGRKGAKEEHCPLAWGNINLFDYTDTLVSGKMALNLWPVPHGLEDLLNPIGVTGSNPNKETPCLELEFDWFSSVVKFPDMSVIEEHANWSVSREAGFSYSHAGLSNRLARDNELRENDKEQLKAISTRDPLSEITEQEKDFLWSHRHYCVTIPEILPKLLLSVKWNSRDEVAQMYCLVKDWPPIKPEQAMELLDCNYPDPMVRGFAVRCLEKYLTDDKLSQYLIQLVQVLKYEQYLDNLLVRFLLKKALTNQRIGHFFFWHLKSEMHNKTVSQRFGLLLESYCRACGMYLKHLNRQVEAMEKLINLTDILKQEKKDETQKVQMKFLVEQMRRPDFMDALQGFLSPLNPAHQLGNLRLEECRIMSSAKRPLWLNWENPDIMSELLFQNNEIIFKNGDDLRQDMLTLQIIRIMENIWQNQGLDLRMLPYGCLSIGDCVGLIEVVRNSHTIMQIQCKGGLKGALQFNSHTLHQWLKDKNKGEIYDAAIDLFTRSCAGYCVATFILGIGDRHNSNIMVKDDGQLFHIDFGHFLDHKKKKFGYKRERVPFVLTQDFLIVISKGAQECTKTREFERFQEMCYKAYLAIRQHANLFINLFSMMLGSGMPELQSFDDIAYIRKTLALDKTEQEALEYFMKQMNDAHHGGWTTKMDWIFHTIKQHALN

Structure (SMILES) | IC50 [1] | IC50 [2] | other results
CN(C)C(=O)c1cc(N2CCOCC2)nc(NCc2ccccc2)n1 | 25 µM | – | –
O=c1cc(N2CCOCC2)nc(NCc2cccc(Cl)c2)[nH]1 | 0.47 µM | 7.9 µM | –
Nc1nc(NCc2ccccc2)cc(N2CCOCC2)n1 | 110 µM | > 83.3 µM | –
NC(=O)c1cc(N2CCOCC2)nc(NCc2ccccc2)n1 | 2.5 µM | – | –
O=c1cc(N2CCOCC2)nc(NCc2cccc3ccccc23)[nH]1 | 0.093 µM | 4.3 µM | logD [3]: 2.4; solubility [4]: 4.5 µM (≈ 1.51 µg/mL); half-life [5]: 41 min; Ratio (Liver microsomes): 0.21; IC50 [6]: 0.14 µM; IC50 [7]: 18.5 µM
OCc1cc(NCc2ccccc2)nc(N2CCOCC2)c1 | 43 µM | 119 µM | –
c1ccc(CNc2cc(N3CCOCC3)ncn2)cc1 | 36 µM | > 83.3 µM | –
O=c1nc(N2CCOCC2)cc(NCc2cccc3ccccc23)[nH]1 | 2.6 µM | > 83.3 µM | logD [3]: 1.5; solubility [4]: > 100 µM; half-life [5]: > 115 min; Ratio (Liver microsomes): 0
O=c1cc(NCc2ccccc2)nc(N2CCOCC2)[nH]1 | 63 µM | 283 µM | logD [3]: 1.1
Cc1cc(C(C)Nc2ccccc2)c2nc(N3CCOCC3)cc(=O)n2c1 (stereo not given) | – | 5.7 µM | logD [3]: 3.6
C[C@@H](Nc1cc(N2CCOCC2)nc(=O)[nH]1)c1cccc2ccccc12 | 36 µM | 146 µM | –
N#Cc1nc(NCc2ccccc2)cc(N2CCOCC2)n1 | 1.6 µM | 41.4 µM | –
O=c1nc(N2CCOCC2)cc(NCc2ccccc2)[nH]1 | 29 µM | > 83.3 µM | logD [3]: 0.5
O=c1cc(NCc2ccccc2)[nH]c(N2CCOCC2)c1 | 34 µM | 142 µM | logD [3]: 1.8
COC(=O)c1cc(NCc2ccccc2)nc(N2CCOCC2)c1 | 32 µM | 240 µM | –
C[C@H](Nc1cc(N2CCOCC2)nc(=O)[nH]1)c1cccc2ccccc12 | 10 µM | 52.8 µM | –
NCc1nc(NCc2ccccc2)cc(N2CCOCC2)n1 | 87 µM | > 83.3 µM | –
O=c1cc(N2CCOCC2)nc(NCc2c(Cl)cccc2Cl)[nH]1 | 1.5 µM | 3.38 µM | –
O=c1cc(N2CCOCC2)nc(NCc2cccc(Cl)c2Cl)[nH]1 | 0.084 µM | 3 µM | –
O=c1cc(N2CCOCC2)nc(NCc2ccccc2)[nH]1 | 1.9 µM | 12.2 µM | logD [3]: 1.2
O=c1cc(N2CCOCC2)nc(NCc2ccccc2Cl)[nH]1 | 0.57 µM | 4.88 µM | –
Cc1cc(N2CCOCC2)nc(NCc2ccccc2)n1 | 130 µM | – | –
O=c1cc(N2CCOCC2)nc(NCc2cc(Cl)ccc2Cl)[nH]1 | 1.4 µM | 4.52 µM | –
O=c1nc(N2CCOCC2)cc(NCc2cccc(Cl)c2Cl)[nH]1 | 1.5 µM | 100 µM | –
CNC(=O)c1cc(N2CCOCC2)nc(NCc2ccccc2)n1 | 23 µM | – | –

Reference: ChEMBL document CHEMBL2157861, “Discovery of 4-morpholino-pyrimidin-6-one and 4-morpholino-pyrimidin-2-one-containing Phosphoinositide 3-kinase (PI3K) p110β isoform inhibitors through structure-based fragment optimisation” (Bioorg Med Chem Lett, 2012)
